Consider 2 compounds from ChEMBL document CHEMBL1165996, “Terpenoids from Salvia trijuga” (J Nat Prod, 2010).

Molecules are shown by their SMILES.

Common to all, as to assay type: functional, cell-based
In one assay the test system is A549. The assay can be described thus: Cytotoxicity against human A549 cells after 48 hrs by MTT assay. As to conditions: A549, 48 h. The method in brief: (§1)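 Cells seeded in 96-well plates 12 h before dosing, then continuously exposed to a range of compound concentrations for 48 h. MTT added for a further 4 h, then 20% SDS added and left 12 h at room temperature. OD read at 595 nm. IC50 calculated by the Reed and Muench method.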
Background: Tetrazolium dyes change colour on reduction, which living cells bring about.

For a further assay, the system named is HL-60. In words: Cytotoxicity against human HL60 cells after 48 hrs by MTT assay. The note with it: HL-60, 48 h. Put shortly:
as §1

The next assay relates to SW480. In words: Cytotoxicity against human SW480 cells after 48 hrs by MTT assay. The note with it: SW480, 48 h. Put shortly: as §1
The subject of another assay is MCF7. The assay can be described thus: Cytotoxicity against human MCF7 cells after 48 hrs by MTT assay. As to conditions: MCF7, 48 h. The method in brief: as §1
A further assay has as its system SMMC-7721. In words: Cytotoxicity against human SMMC7721 cells after 48 hrs by MTT assay. As to conditions: SMMC-7721, 48 h. The method in brief: as §1

A word on the IC50: it is the midpoint of a concentration-inhibition curve. `C[C@@H]1CC[C@]2(C(=O)O)CC[C@]3(C)C(=CC[C@@H]4[C@@]5(C)C(CO)=CC(C)(C)[C@@H]5CC[C@]43C)[C@@H]2[C@]1(C)O` [HYPTASIENIC ACID]: the IC50 in the assay with A549 was 24.7 µM; in the assay on HL-60, 15.5 µM; in the assay with SW480 it was 10.9 µM; in the assay with MCF7, above 40 µM; in the assay on SMMC-7721 it was 21 µM.

Take `C/C=C(\C)C(=O)O[C@@H]1C/C(C)=C/CC[C@@]2(C)O[C@@H]2[C@@H](OC(=O)C(C)C(C)OC(C)=O)[C@H]1C(C)C` (stereo not given in full) [TRIJUGIN I]: the IC50 with A549 was above 40 µM; with HL-60 it was 17.1 µM; in the assay with SW480, 24.9 µM; in the assay on MCF7, above 40 µM; with SMMC-7721, 34 µM.
